Measurements published in ChEMBL document CHEMBL3526048, “In vitro metabolism of rivoglitazone, a novel peroxisome proliferator-activated receptor γ agonist, in rat, monkey, and human liver microsomes and freshly isolated hepatocytes” (Drug Metab Dispos, 2011).

Columns and labels:
Liver microsome [1] = experiment: Drug metabolism in human liver microsomes assessed as formation of 3-(4-((6-methoxy-1-methyl-1H-benzo[d]imidazol-2-yl)methoxy)phenyl)-2-(methylthio)propanoic acid at 20 uM after 2 to 4 hrs by radio-HPLC/LC-MS/MS analysis in presence of NADPH-generating system/SAM and UDPGA/SAM; type: ADME
[2] = biological target: T1, UDP-glucuronosyltransferase 2B4 (Homo sapiens, UniProt P06133); experiment: (§1) Activity of human UGT2B4 expressed in microsomes isolated from baculovirus infected insect cell assessed as enzyme-mediated (2S,3S,4S,5R,6R)-6-((1-carboxy-2-(4-((6-methoxy-1-methyl-1H-benzo[d]imidazol-2-yl)methoxy)phenyl)ethylthio)carbonylamino)-3,4,5-trihydroxytetrahydro-2H-pyran-2-carboxylic acid formation at 20 uM after 4 hrs by radio-HPLC/LC-MS/MS analysis in presence of UDPGA; type: ADME
T1 sequence (P06133 whole entry): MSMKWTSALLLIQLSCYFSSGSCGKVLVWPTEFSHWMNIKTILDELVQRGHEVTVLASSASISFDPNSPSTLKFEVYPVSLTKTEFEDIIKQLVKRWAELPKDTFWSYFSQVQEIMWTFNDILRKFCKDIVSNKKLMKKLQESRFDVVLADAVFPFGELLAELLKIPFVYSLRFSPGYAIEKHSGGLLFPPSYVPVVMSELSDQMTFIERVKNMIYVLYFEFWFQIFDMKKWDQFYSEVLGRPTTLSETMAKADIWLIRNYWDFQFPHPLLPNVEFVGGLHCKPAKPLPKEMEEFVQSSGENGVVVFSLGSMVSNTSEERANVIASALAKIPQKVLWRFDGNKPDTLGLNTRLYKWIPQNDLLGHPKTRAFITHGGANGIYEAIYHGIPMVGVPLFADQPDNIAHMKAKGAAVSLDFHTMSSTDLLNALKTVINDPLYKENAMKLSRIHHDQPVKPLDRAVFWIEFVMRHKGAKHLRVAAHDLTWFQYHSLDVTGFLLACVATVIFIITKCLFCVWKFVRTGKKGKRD

[3] = Drug metabolism in cynomolgus monkey liver microsomes assessed as formation of 5-(4-((6-methoxy-1H-benzo[d]imidazol-2-yl)methoxy)benzyl)thiazolidine-2,4-dione at 20 uM after 2 hrs by radio-HPLC/LC-MS/MS analysis in presence of NADPH-generating system and NADPH-generating system/SAM; type: ADME, Macaca fascicularis
Cytochrome P450 3A5 = Cytochrome P450 3A5 (Homo sapiens, UniProt P20815); experiment: Activity of human CYP3A5 expressed in microsomes isolated from baculovirus infected insect cell assessed as enzyme-mediated 3-(4-((6-methoxy-1-methyl-1H-benzo[d]imidazol-2-yl)methoxy)phenyl)-2-(methylthio)propanamide formation at 20 uM after 2 hrs by radio-HPLC/LC-MS/MS analysis in presence of NADPH-generating system/SAM; type: ADME
Procedure, shortened: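 cDNA-expressed human CYP3A5 in baculovirus-insect-cell microsomes (1 mg/ml protein) was incubated with [¹⁴C]rivoglitazone (20 μM) in 50 mM potassium phosphate (pH 7.4) or 100 mM Tris-HCl (pH 7.5). NADPH-generating system: 2 mM NADP⁺, 20 mM glucose 6-phosphate, 2 units/ml G6PDH, 10 mM MgCl₂. Incubation ran 2 h at 37°C with shaking; insect-cell control supersomes served as control. Acetonitrile stop, supernatant concentrated, then radio-HPLC, LC-MS and LC-MS/MS.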

[4] = Drug metabolism in rat hepatocytes assessed as formation of 2-((4-((2,4-dioxothiazolidin-5-yl)methyl)phenoxy)methyl)-1-methyl-1H-benzo[d]imidazol-6-yl hydrogen sulfate at 30 uM after 3 hrs by radio-HPLC/LC-MS/MS analysis; type: ADME, cell-based, Hepatocyte
[5] = Drug metabolism in rat hepatocytes assessed as formation of 5-(4-((6-methoxy-1H-benzo[d]imidazol-2-yl)methoxy)benzyl)thiazolidine-2,4-dione at 30 uM after 3 hrs by radio-HPLC/LC-MS/MS analysis in presence of NADPH-generating system and NADPH-generating system/SAM; type: ADME, cell-based, Hepatocyte
Liver microsome [6] = experiment: Drug metabolism in human liver microsomes assessed as formation of 3-(4-((6-methoxy-1-methyl-1H-benzo[d]imidazol-2-yl)methoxy)phenyl)-2-(methylsulfonyl)propanamide at 20 uM after 2 hrs by radio-HPLC/LC-MS/MS analysis in presence of NADPH-generating system/SAM; type: ADME
[7] = Drug metabolism in monkey hepatocytes assessed as formation of 3-(4-((6-methoxy-1-methyl-1H-benzo[d]imidazol-2-yl)methoxy)phenyl)-2-(methylsulfinyl)propanamide at 30 uM after 3 hrs by radio-HPLC/LC-MS/MS analysis in presence of NADPH-generating system/SAM; conditions: cynomolgus monkey
[8] = biological target: T2, UDP-glucuronosyltransferase 1A6 (Homo sapiens, UniProt P19224); experiment: as §1, with “UGT1A6” for “UGT2B4”; type: ADME
T2 sequence (P19224 whole entry): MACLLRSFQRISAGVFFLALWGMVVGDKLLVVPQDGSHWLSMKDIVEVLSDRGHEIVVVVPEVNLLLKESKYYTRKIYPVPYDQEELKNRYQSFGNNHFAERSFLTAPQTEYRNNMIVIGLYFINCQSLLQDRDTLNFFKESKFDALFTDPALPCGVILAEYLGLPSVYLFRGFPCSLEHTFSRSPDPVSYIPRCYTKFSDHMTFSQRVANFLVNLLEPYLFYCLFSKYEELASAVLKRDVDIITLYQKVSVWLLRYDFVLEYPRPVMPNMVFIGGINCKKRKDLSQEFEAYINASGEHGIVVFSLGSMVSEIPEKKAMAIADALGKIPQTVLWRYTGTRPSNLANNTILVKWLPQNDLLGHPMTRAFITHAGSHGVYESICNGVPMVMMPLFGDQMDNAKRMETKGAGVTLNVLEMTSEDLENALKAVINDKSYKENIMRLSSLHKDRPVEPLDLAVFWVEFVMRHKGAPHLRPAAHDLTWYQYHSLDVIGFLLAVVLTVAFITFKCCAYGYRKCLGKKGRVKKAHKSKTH

[9] = biological target: T3, UDP-glucuronosyltransferase 1A7 (Homo sapiens, UniProt Q9HAW7); experiment: Activity of human UGT1A7 expressed in microsomes isolated from baculovirus infected insect cell assessed as enzyme-mediated (2S,3S,4S,5R,6R)-3,4,5-trihydroxy-6-(5-(4-((6-methoxy-1-methyl-1H-benzo[d]imidazol-2-yl)methoxy)benzyl)-2,4-dioxothiazolidin-3-yl)tetrahydro-2H-pyran-2-carboxylic acid formation at 20 uM after 4 hrs by radio-HPLC/LC-MS/MS analysis in presence of UDPGA; type: ADME
T3 sequence (Q9HAW7 whole entry): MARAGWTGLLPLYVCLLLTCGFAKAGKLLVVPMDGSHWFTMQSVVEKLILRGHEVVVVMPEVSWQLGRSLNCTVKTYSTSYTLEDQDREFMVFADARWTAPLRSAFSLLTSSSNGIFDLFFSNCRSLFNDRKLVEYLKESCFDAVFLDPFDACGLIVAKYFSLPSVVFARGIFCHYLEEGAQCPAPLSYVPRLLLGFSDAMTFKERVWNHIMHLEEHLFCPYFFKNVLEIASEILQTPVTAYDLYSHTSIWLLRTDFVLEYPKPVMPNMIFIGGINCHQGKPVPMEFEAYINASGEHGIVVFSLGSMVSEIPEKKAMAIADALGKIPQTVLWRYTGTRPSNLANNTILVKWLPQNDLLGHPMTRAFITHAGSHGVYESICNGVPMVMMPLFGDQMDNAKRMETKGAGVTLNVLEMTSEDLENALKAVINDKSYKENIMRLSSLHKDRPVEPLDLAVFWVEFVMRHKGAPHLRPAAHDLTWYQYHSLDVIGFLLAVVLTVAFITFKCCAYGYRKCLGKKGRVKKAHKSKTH

Measured: Drug metabolism

Sequence of Cytochrome P450 3A5 (P20815 whole entry): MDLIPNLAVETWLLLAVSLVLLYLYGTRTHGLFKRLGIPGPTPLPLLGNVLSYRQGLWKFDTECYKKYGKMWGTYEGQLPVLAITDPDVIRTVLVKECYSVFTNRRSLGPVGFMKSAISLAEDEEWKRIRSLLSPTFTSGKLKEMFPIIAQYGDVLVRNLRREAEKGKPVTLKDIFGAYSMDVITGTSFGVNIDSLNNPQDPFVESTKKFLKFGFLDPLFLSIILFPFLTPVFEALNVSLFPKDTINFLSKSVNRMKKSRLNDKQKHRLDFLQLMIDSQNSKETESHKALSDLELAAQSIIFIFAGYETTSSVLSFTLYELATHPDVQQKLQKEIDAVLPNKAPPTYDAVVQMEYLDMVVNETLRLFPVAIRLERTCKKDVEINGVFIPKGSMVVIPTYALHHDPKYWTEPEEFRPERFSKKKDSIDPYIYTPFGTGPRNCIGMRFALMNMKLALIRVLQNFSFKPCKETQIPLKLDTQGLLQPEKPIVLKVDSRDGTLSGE

COc1ccc2nc(COc3ccc(C[14CH]4SC(=O)NC4=O)cc3)n(C)c2c1.Cl (racemic)
metabolite_not_detected: [2] | Cytochrome P450 3A5 | [7] | [8] | [9]
metabolite_detected: all other assays above
